Screens as filed in PubChem BioAssay.
Hits are enriched below; roughly 1.3% of the tested compounds scored in any of these assays.
GRK2 aptamer HTS = compounds blocking aptamer binding on GRK2 – biochemical, human GRK2, bead flow cytometry, HTS, primary screen; Beta-adrenergic receptor kinase 1 (Homo sapiens), P25098; FAM-aptamer displacement from GRK2; inhibition of aptamer binding, % at 10 µM; 330,000 compounds, 0.59% hits;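 active = inhibition of aptamer binding above 40%, roughly 3 SD of noise, on plates passing a quality check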;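 note: median bead fluorescence of bound FAM aptamer so fluorescent compounds give negative values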
proCasp7 act = procaspase-7 activators, primary screen, counter-screen for procaspase-3 activator project, biochemical, absorbance, HTS, human | Caspase-7 (Homo sapiens), P55210 | recombinant procaspase-7, Ac-DEVD-pNA absorbance 405 nm; D23A/D198A/D206A triple mutant, cannot self-cleave; scale: DMSO 0, 5 µM enzyme 100 | activation, % at 8.5 µM | 330,000 compounds, 0.093% hits;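 active = percent activation above the screen-wide mean plus 3 SD, cut at about 25% in these data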
Target sequence (P55210 whole entry D23A/D198A/D206A): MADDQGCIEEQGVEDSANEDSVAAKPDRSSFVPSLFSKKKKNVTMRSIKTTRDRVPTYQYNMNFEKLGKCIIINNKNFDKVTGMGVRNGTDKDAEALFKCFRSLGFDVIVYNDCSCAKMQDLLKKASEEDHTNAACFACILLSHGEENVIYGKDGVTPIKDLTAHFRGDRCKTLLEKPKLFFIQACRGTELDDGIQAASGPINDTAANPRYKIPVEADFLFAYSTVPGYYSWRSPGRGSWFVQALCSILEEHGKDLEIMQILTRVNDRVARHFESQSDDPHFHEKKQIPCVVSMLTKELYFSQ
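Test system: Procaspase-7 triple mutant (PC-7 D3A). Also added: Ac-DEVD-pNA substrate, 400 µM as added. Schedule: 1 h enzyme–compound preincubation and 2 h substrate reaction, both 25 °C. Signal: p-Nitroaniline absorbance at 405 nm, read at 0 and 120 min. Control set: low DMSO alone, high DMSO plus 5 µM PC-7.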
VLA-4 inh = inhibition in human VLA-4 binding assay, primary screen, VLA-4 allosteric modulator project, MLPCN library, flow cytometry, VLA-4 expressing cells; Integrin alpha-4 (Homo sapiens), P13612; ligand binding flow cytometry; inhibition, % (about 7 µM as worked out from the volumes in the protocol); 330,000 compounds, 0.2% hits; in the data active = inhibition above about 50%
proCasp3 act = activators of human procaspase-3 D3A mutant, primary screen, biochemical, absorbance, PC-3 D3A mutant, single concentration | recombinant procaspase-3 D3A, Ac-DEVD-pNA absorbance 405 nm | Caspase-3 (Homo sapiens), P42574 | activation, % at 8.5 µM | 330,000 compounds, 0.11% hits | AID 463141, 2010;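 active = activation above the mean of all tested compounds plus 3 SD, cut at about 21% in these data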;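 note: 0% = DMSO alone and 100% = DMSO wells spiked with extra 5 µM PC-3 D3A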
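assay system = Procaspase-3 D3A mutant | signal = absorbance at 405 nm, 0 and 120 min | times = 1 h preincubation plus 2 h reaction at 25 °C | repeats = single replicate | read-out = % activation between DMSO and enzyme-spiked controls | medium = Zinc-free HEPES saline buffer with Triton X-100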
GASC-1 inh = inhibitors of GASC-1 histone demethylase, primary screen, biochemical, fluorescence, DELFIA europium; 330,000 compounds, 0.069% hits; inhibition, % at 2.35 µM; AID 2099, 2009; GST-JMJD2C(1-420) H3K9me3 demethylation; Lysine-specific demethylase 4C (Homo sapiens), Q9H3R0;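 active = more than half of a compound's replicate wells show inhibition beyond 50%, single wells judged on their own value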;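 note: signal counts dimethyl H3K9 product captured on neutravidin plate; 0% = median of DMSO wells and 100% = 0.3 times that DMSO median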
Target sequence (Q9H3R0 1-420 limits assumed): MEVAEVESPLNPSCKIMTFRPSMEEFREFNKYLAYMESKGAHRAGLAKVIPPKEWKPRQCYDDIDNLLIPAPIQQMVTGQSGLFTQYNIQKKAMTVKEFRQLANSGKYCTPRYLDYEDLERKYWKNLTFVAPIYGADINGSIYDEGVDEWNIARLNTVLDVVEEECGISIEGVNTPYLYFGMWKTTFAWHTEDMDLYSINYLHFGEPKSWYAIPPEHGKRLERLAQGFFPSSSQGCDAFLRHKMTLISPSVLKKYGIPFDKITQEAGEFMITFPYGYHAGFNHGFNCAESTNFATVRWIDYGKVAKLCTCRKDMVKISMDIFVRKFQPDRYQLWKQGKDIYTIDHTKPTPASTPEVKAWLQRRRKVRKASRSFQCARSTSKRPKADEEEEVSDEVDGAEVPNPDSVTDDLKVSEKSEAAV
Hep lipid drop = inhibitors of hepatocyte lipid droplet formation, primary screen, imaging, high-throughput imaging, BODIPY stain. AML12 mouse hepatocytes, oleate lipid droplets. inhibition, % at 6.5 µM. 240,000 compounds, 0.4% hits. AID 1656, 2009;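 active = lipid droplet intensity inhibited by at least 50%, with more than 500 cells counted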
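Test system: AML12 hepatocytes (mouse); reagent: oleate loading, 100 µM; dosing: one dose, 6.5 µM compound; incubation: overnight exposure; signal: fluorescence imaging, 20x objective, two fields per well; read-out basis: % inhibition of corrected integrated BODIPY droplet signal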
GRK2 CP1 = GRK2 aptamer-displacing inhibitors, retest, confirmation, biochemical, cherry pick 1, bead flow cytometry. shares compounds with GRK2 aptamer HTS. bead-bound GRK2, FAM-aptamer displacement. aptamer displacement, % at 10 µM. 2,000 compounds, 4% hits. AID 504451, 2011;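 active = aptamer displacement above 40%, near three times the noise of non-fluorescent compounds, on plates passing quality checks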;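 note: negative values mostly reflect intrinsic compound fluorescence rather than true enhancement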
Aptamer quench = counter-screen for GRK2 aptamer inhibitors: fluorescent aptamer quenchers. shares compounds with GRK2 aptamer HTS. Fluorescent RNA aptamer beads, quenching, flow cytometry; stronger effect = higher value. fluorescence change (kMESF span), kMESF (no concentration beside the values). 110 tested, under 10 active;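 active = compounds whose bead fluorescence drops by more than 37 kMESF across the dose range, marking them as dye quenchers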
Aptamer quench SP = aptamer fluorescence quenching in GRK2 counter-screen | Carboxyfluorescein RNA aptamer on beads, flow cytometry quenching; stronger effect = lower value | fluorescence response (% of DMSO), % at 10 µM | 2,000 tested, under 10 active | AID 504580 | shares compounds with GRK2 aptamer HTS;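 active = compounds that quench the bead-bound fluorescent RNA probe, cutting fluorescence to under half of the solvent control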;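 note: counterscreen run without GRK2 so only probe quenching by compound is measured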
GRK2 CP2 = GRK2 aptamer-displacing inhibitors, hit retest, confirmation, biochemical, cherry pick 2, bead flow cytometry | shares compounds with GRK2 aptamer HTS | bead-bound GRK2, FAM-aptamer displacement | inhibition of aptamer binding, % at 10 µM | 360 tested, under 10 active;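 active = inhibition of aptamer binding above 40%, about triple the noise seen with nonglowing compounds, on plates passing quality control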;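 note: negative values mostly come from compounds that fluoresce themselves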
FAM quench SP = counter-screen for GRK2 binding hits: quenchers of fluorescent RNA aptamer. fluorescence response vs DMSO, % at 10 µM. 360 tested, under 10 active. shares compounds with GRK2 aptamer HTS. carboxyfluorescein RNA aptamer beads, flow cytometry quenching; stronger effect = lower value;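 active = response vs DMSO under 50%, meaning signal dropped by over half, treated as fluorescence quencher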;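 note: labelled aptamer on streptavidin beads without GRK2 as a quench counter-screen; 100% = bead fluorescence of DMSO wells and lower means quenching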
FAM quench DR = quenchers of FAM-labeled RNA aptamer fluorescence, dose response, artefact control for GRK2 aptamer binding project, biochemical, powder set 1, flow cytometry; fluorescence ratio to DMSO, % at 11.1 µM; Bead-bound FAM RNA aptamer fluorescence quenching; stronger effect = lower value; shares compounds with GRK2 aptamer HTS; 35 tested, under 10 active; AID 588496, 2011;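 active = compounds that dim the fluorescent label, raw bead signal shifting by over 33 units between lowest and highest dose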
Numbers without * were called inactive; . = no result shown.

SMILES	GRK2 aptamer HTS	proCasp7 act	VLA-4 inh	proCasp3 act	GASC-1 inh	Hep lipid drop	GRK2 CP1	Aptamer quench SP	others
COCCCNCCCCOc1ccc(Br)cc1Cl	41*	6	-2	1	-6	-20	.	.	GRK2 CP2=14;FAM quench SP=99
CN(C(=O)c1cccc(Nc2ccc(-c3ccc4c(c3)OCCO4)nn2)c1)C1CCCCC1	0	10	-8	2	6	-4	4	103
CC1=C(CC[C@@H](C)CO)OC2CC3C4CCC5CC(O)CCC5(C)C4CC(=O)C3(C)C12 (stereo partly specified)	0	14	-31	-1	0	.	.	.
O=C(O)c1ccccc1OCCN1CCCC1=O	0	2	8	1	7	-16	.	.
Cc1ccc(C(=O)Nn2cnnc2)cc1[N+](=O)[O-]	47*	-1	15	0	5	.	0	101
CCc1ccc(OCC(=O)OCC(=O)c2ccc3c(c2)NC(=O)CO3)cc1	0	0	14	-1	23	17	.	.
Cc1cc(Br)ccc1NC(=O)CNC(=O)CSc1nccn1C	0	10	4	-1	-2	.	.	.
Cc1cccc(NC(=O)CSc2nc3ccccc3nc2N2CCCCC2)c1	3	3	-9	9	0	31	.	.
O=C(Cc1ccccc1)Nc1ccc2c(c1)C(=O)N(CC1CCCO1)C2=O (stereo unspecified)	100*	4	5	7	-12	-1	-1	96
CC(C)(C)OC(=O)N1Cc2ccccc2C[C@H]1C(=O)NCC(=O)NCC1CCCO1 (stereo partly specified)	0	2	-80	1	19	-4	.	.
CCOC(=O)c1c(C)[nH]c(C(=O)COC(=O)COc2ccc(OC)cc2)c1C	70*	-2	8	5	-1	10	2	96
COc1ccc(C(=O)N/C(=C/c2ccco2)C(=O)N2CCCCCC2)cc1	0	-6	10	-7	-3	3	.	.
COC(=O)c1cc(-c2cccc([N+](=O)[O-])c2)c2c(=O)n(C)c(=O)n(C)c2n1	79*	10	3	5	7	0	-1	104
Cc1c(C=NNC(=O)c2ccc(Br)cc2)c2ccccn2c1C(=O)c1ccncc1	0	1	-19	14	-3	.	.	.
COc1cc(C(C)=O)ccc1OCC(=O)Nc1ccccc1N1CCCC1	87*	4	5	2	-2	-9	.	.	GRK2 CP2=-23;FAM quench SP=101
COc1ccc(C2(O)C(=O)Nc3ccc(C)cc32)cc1 (stereo unspecified)	4	16	-8	-4	1	4	.	.
Cc1cc(OCC(=O)N2CCN(c3cccc(Cl)c3)CC2)c2c(C)c(C)c(=O)oc2c1	55*	4	-7	7	2	-4	-16	97
CN(C)c1ccc(C(C(=O)NCC2CCCO2)N(Cc2ccccc2)C(=O)c2snc(C(N)=O)c2N)cc1 (stereo unspecified)	1	0	1	1	-33	0	.	.
Cc1cc(Br)c(NC(=O)COC(=O)c2ccc[n+]([O-])c2)c(Br)c1	1	0	1	4	0	.	.	.
O=C(CSc1nc2ccccc2c(=O)n1-c1ccccc1)NC(=O)CN1CCCC1=O	70*	2	10	-2	3	11	50*	103	Aptamer quench=12;GRK2 CP2=28;FAM quench SP=100;FAM quench DR=96
Cc1c(C(=O)N(Cc2cccc(Br)c2)C2CCS(=O)(=O)C2)oc2ccc(F)cc12 (stereo unspecified)	3	5	4	-8	1	-24	.	.
CC(=O)Nc1ccc(S(=O)(=O)N2CCC(C(=O)NCCc3c[nH]c4ccccc34)CC2)cc1	0	.	0	.	0	10	.	.
Cc1cc(Cl)ccc1OCCCC(=O)N1CCN(C(=O)c2ccco2)CC1	78*	9	-16	0	5	.	-1	100
Cn1c(NCc2ccccc2O)nc2ccccc21	45*	-2	-8	5	14	.	1	99
CCCCOc1ccc(C(=O)OCC(=O)Nc2cc(C)c(C)cc2[N+](=O)[O-])cc1	1	-1	2	0	3	-5	.	.
O=C(CS(=O)(=O)c1cccc(C(F)(F)F)c1)Nc1ccccc1Cl	1	6	6	1	1	.	.	.	GRK2 CP2=-5;FAM quench SP=107
CC1CCC(NC(=O)c2ccc(NC(=O)CC3SC(N4CCCC4)=NC3=O)cc2)CC1 (stereo unspecified)	0	5	6	14	9	.	.	.
